Measured values collected from several papers.
Lines come from different studies, so protocols differ.
Target: NUAK family SNF1-like kinase 1 (NUAK1, Homo sapiens, UniProt O60285)
Observed: enzyme activity
Mode: inhibitor
Residues used in one study (O60285 1-661): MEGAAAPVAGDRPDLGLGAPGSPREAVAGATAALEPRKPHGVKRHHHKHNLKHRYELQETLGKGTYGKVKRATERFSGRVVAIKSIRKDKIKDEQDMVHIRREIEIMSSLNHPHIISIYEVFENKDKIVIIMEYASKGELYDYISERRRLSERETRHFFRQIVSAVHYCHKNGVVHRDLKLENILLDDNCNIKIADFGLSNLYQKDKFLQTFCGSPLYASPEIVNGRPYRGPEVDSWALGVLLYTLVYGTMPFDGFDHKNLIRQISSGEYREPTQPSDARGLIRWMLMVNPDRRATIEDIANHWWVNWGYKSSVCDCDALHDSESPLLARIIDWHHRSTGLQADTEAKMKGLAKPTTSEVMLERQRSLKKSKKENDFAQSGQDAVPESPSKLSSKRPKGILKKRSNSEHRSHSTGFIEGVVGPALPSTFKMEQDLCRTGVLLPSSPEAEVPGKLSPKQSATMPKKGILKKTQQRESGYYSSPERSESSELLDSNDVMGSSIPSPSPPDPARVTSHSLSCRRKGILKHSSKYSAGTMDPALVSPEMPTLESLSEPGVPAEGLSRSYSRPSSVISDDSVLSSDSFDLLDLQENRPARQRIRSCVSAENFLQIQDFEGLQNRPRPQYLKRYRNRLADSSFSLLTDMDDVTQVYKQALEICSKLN

| SMILES | test | conditions | remaining activity [%] |
| --- | --- | --- | --- |
| Cc1cnc(NC2CCOCC2)nc1-n1cnc(C(=O)NC(CN)c2cc(F)cc(Cl)c2)c1 (stereo not drawn) | radiometric | 1 µM | 67 |
| NS(=O)(=O)c1ccc(CNc2nc(Nc3cccc(CN4CCOCC4)c3)ncc2C2CC2)cc1 | radiometric | 1 µM | 83 |
| CC(C)(C)c1nc(-c2cccc(NS(=O)(=O)c3c(F)cccc3F)c2F)c(-c2ccnc(N)n2)s1 | radiometric | 1 µM | 101 |
| O=C(Nc1cnn(-c2csc(C(=O)NC3COC3)c2)c1)Nc1ccccc1Cl | – | 5 µM | 97.9 |
| CC(C)(C)c1nc2c(s1)c1nc(N)ncc1c1ccc(NS(=O)(=O)c3c(F)cccc3F)c(F)c12 | radiometric | 1 µM | 95 |
| NS(=O)(=O)c1ccc(CNc2nc(Nc3cccc(NC(=O)N4CCCC4)c3)ncc2C2CC2)cc1 | radiometric | 1 µM | 89 |
| COc1cc(Nc2cnc(C#N)c(O[C@H](C)CN(C)C)n2)ncc1-c1cnn(C)c1 | radiometric | 10 µM | 7 |
| Cc1sc(C(=O)NC2COC2)cc1-n1cc(NC(=O)Nc2c(F)cccc2Cl)cn1 | – | 10 µM | 96.9 |
| O=C(Nc1cccc(Nc2ncc(Br)c(NCCc3cnc[nH]3)n2)c1)N1CCCC1 | radiometric | 1 µM | 1 |
| Cc1ccc(C(=O)Nc2ccc(CN3CCN(C)CC3)c(C(F)(F)F)c2)cc1C#Cc1cnc2cccnn12 | – | 23.5 nM | 85 |
| COc1cc(Cl)c(C(=O)N[C@@H](CN[C@H]2CC[C@@H](N)CC2)Cc2ccc(C#N)cc2)cc1-c1ccc(CN[C@H](C)c2ccc(C)cc2)o1 | – | 1 µM | 92 |
| Oc1cccc(-c2nc(N3CCOCC3)c3oc4ncccc4c3n2)c1 | – | 10 µM | 98 |
| Cc1nn(CC(F)(F)F)cc1Nc1nccc(NCCCNC(=O)C2CCC2)n1 | radiometric | 1 µM | 86 |
| CC(C)(O)[C@H]1CC[C@H](Nc2ccc3ncc(-c4cccc(C(F)(F)F)c4)n3n2)CC1 | – | 1 µM | 72 |
| Cn1c(=O)n(-c2ccc(C(C)(C)C#N)cc2)c2c3cc(-c4cnc5ccccc5c4)ccc3ncc21 | – | 10 µM | 44 |
